Results on four molecules are retold here after ChEMBL document CHEMBL3112561, “Small molecule disruptors of the glucokinase-glucokinase regulatory protein interaction: 2. Leveraging structure-based drug design to identify analogues with improved pharmacokinetic profiles” (J Med Chem, 2014).

In data set [1] the test system is Mus musculus. The data set is described as follows: Antidiabetic activity in insulin-resistant db/db mouse assessed as reduction of fed blood glucose level at 100 mg/kg, po measured at 8 hrs relative to vehicle-treated control. In kind it is functional. Details: scale not given: the % may be the effect or the level left; call rule not given here.
Data set [2] has as its system Mus musculus. The data set is described as follows: Antidiabetic activity in insulin-resistant db/db mouse assessed as reduction of fed blood glucose level at 100 mg/kg, po measured at 6 hrs relative to vehicle-treated control. The data set is classed as functional. Details: scale not given: the % may be the effect or the level left.
Data set [3] deals with Mus musculus. Put plainly: Antidiabetic activity in insulin-resistant db/db mouse assessed as reduction of fed blood glucose level at 30 mg/kg, po measured at 6 hrs relative to vehicle-treated control. More on the design: scale not given: the % may be the effect or the level left. The data set is classed as functional.
Data set [4] concerns Mus musculus. Put plainly: Unbound maximum concentration in C57Bl6 mouse at 10 mg/kg, po. The data set is classed as ADME, organism-based. Details: dose 10 mg/kg, route oral. The note with it: in vivo.
A short description of data set [5]: Oral bioavailability in C57Bl6 mouse at 10 mg/kg. The note with it: in vivo. The data set is classed as ADME, organism-based.
Data set [6] is described as follows: Mean residence time in C57Bl6 mouse at 10 mg/kg, po. In kind it is ADME, organism-based. More on the design: dose 10 mg/kg, route oral. Conditions: in vivo. The gist of the method:
(§1)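 Oral PK at 10 mg/kg in 1% Tween 80, 2% HPMC, 97% water, […]; mean residence time from plasma profile.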

The nature of data set [7]: Volume of distribution at steady state in C57Bl6 mouse at 2 mg/kg, iv. Conditions: in vivo, read-out: Vdss. In kind it is ADME, organism-based. More on the design: dose 2 mg/kg, route intravenous. The procedure, abridged: (§2)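 Intravenous PK at 2 mg/kg in 100% DMSO; steady-state volume of distribution derived from plasma profile.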
Data set [8] in a line: Mean residence time in rat at 10 mg/kg, po. In kind it is ADME, organism-based. Details: dose 10 mg/kg, route oral. The note with it: in vivo. The gist of the method: as §1
Data set [9] in a line: Oral bioavailability in rat at 10 mg/kg. Conditions: in vivo. In kind it is ADME, organism-based.
Data set [10] can be described thus: Volume of distribution at steady state in rat at 2 mg/kg, iv. The data set is classed as ADME, organism-based. Details: dose 2 mg/kg, route intravenous. The note with it: in vivo, read-out: Vdss. The procedure, abridged:
as §2

In data set [11] the test system is Plasma. Put plainly: Unbound plasma concentration in insulin-resistant db/db mouse at 30 mg/kg, po measured at 6 hrs. In kind it is ADME, organism-based. Details: dose 30 mg/kg, route oral. Conditions: in vivo. The gist of the method: (§3)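 Fed db/db mice dosed orally (10, 30, 100 mg/kg) in 2% HPMC/1% Tween 80 vehicle, pH 2.2 (MSA), gavaged at 9:00 AM. A 15 μL whole-blood sample taken at 6 h post-dose for drug exposure, reported as unbound plasma concentration.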

The subject of data set [12] is Plasma. The data set is described as follows: Unbound plasma concentration in insulin-resistant db/db mouse at 100 mg/kg, po measured at 6 hrs. The data set is classed as ADME, organism-based. Details: dose 100 mg/kg, route oral. The note with it: in vivo. The procedure, abridged:
as §3

Data set [13] has as its system Plasma. The data set is described as follows: Unbound plasma concentration in insulin-resistant db/db mouse at 10 mg/kg, po measured at 6 hrs. Details: dose 10 mg/kg, route oral. Conditions: in vivo. In kind it is ADME, organism-based. The gist of the method: as §3
Data set [14] deals with T1, Glucokinase regulatory protein (Homo sapiens, UniProt Q14397).
T1 sequence (Q14397 whole entry): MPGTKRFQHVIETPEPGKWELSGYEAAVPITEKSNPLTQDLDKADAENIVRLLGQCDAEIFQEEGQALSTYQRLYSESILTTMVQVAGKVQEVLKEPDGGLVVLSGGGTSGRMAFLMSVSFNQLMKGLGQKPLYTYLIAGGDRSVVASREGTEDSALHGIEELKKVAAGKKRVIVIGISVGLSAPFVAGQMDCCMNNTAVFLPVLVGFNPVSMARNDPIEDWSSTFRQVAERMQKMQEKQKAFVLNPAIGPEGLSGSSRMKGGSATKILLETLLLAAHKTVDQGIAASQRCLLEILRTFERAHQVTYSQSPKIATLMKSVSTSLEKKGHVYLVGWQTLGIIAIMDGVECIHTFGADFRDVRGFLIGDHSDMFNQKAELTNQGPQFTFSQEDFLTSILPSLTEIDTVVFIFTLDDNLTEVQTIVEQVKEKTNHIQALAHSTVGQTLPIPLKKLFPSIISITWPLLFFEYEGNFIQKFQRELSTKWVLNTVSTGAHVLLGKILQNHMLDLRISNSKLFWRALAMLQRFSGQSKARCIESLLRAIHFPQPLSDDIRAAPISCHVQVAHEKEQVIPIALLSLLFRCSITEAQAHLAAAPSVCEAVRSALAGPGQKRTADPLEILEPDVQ
The data set is described as follows: Inhibition of fluorescein-labeled human GK interaction with biotin-labeled human GKRP incubated for 20 mins prior to addition of fluorescein-labeled GK measured after 2 to 4 hrs by Alpha Screen assay. A general note: Bead proximity is the source of the signal in Alpha formats.

The subject of data set [15] is Liver microsome. The data set is described as follows: Drug metabolism in human liver microsomes assessed as cleavage of sufonamide. The data set is classed as ADME.
Data set [16] deals with Liver microsome. The data set is described as follows: Drug metabolism in human liver microsomes assessed as oxidation of thiophene ring. The data set is classed as ADME. (In general: Microsomes from liver hold many membrane-bound enzymes, among them those of drug oxidation.)
In data set [17] the test system is Liver microsome. The data set is described as follows: Drug metabolism in rat liver microsomes assessed as cleavage of sufonamide. The data set is classed as ADME.
In data set [18] the test system is Liver microsome. The data set is described as follows: Drug metabolism in rat liver microsomes assessed as oxidation of thiophene ring. The data set is classed as ADME.
Data set [19] can be described thus: Intrinsic clearance in rat liver microsomes at 1 uM after 30 mins in presence of NADPH. The data set is classed as ADME. Conditions: read-out: CLH.
A short description of data set [20]: Intrinsic clearance in human liver microsomes at 1 uM after 30 mins in presence of NADPH. The data set is classed as ADME. The note with it: read-out: CLH.
Data set [21] concerns the target T2, Glucokinase regulatory protein (Mus musculus, UniProt Q91X44).
T2 sequence (Q91X44 whole entry): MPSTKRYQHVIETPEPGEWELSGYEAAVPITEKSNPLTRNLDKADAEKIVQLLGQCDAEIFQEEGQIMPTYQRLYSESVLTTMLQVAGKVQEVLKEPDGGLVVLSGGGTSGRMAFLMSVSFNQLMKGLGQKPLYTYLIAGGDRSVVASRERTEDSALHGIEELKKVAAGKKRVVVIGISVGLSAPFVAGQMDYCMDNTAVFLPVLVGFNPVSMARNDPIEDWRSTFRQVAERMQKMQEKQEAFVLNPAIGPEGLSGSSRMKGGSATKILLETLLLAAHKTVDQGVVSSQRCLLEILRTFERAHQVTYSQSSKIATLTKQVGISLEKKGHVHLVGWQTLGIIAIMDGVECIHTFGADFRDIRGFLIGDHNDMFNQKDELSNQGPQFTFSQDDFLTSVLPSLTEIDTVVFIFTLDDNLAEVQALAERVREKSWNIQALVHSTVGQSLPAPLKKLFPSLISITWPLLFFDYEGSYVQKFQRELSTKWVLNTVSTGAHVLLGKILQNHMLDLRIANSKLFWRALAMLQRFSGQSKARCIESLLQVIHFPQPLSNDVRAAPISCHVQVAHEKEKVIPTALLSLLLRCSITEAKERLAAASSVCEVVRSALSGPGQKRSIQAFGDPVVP
Put plainly: Induction of GK translocation from nucleus to cytoplasm of mouse hepatocytes preincubated for 20 mins followed by glucose challenge measured after 40 mins by Hoechst 33342 staining-based assay. The data set is classed as cell-based, Hepatocyte.

Data set [22] deals with Liver microsome. Put plainly: Drug metabolism in human liver microsomes assessed as oxidation of bicyclic morpholine ring. The data set is classed as ADME.
Data set [23] relates to Liver microsome. Put plainly: Drug metabolism in rat liver microsomes assessed as oxidation of bicyclic morpholine ring. In kind it is ADME.
Data set [24] relates to Mus musculus. Put plainly: Unbound maximum concentration in C57Bl6 mouse at 100 mg/kg, po. In kind it is ADME, organism-based. More on the design: dose 100 mg/kg, route oral. The note with it: in vivo.
A short description of data set [25]: Ratio of EC50 for induction of GK translocation from nucleus to cytoplasm of mouse hepatocytes to ratio of unbound maximum concentration in C57Bl6 mouse. Details: species or system Hepatocyte.
The nature of data set [26]: Fraction unbound in rat plasma at 10 mg/kg, po by rapid equilibrium dialysis method. The data set is classed as ADME, organism-based. More on the design: dose 10 mg/kg, route oral. The procedure, abridged:
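Plasma fraction unbound measured by rapid equilibrium dialysis.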
(In general: Equilibrium dialysis compares concentrations on both sides of a semipermeable membrane.)

A short description of data set [27]: Clearance in rat at 2 mg/kg, iv. In kind it is ADME, organism-based. Details: dose 2 mg/kg, route intravenous. The note with it: in vivo.

With `CC#C[C@H]1CN(S(=O)(=O)c2ccc(N)nc2)CCN1c1ccc(C(O)(C(F)(F)F)C(F)(F)F)cc1`, the Activity in the data set with Mus musculus [1] worked out at 56%; in the data set on Mus musculus [2] it was 60%; in the data set with Mus musculus [3], 47%. Further, in the data set with Mus musculus [4], the fCmax came out at 0.068 µM. The values for the bioavailability in data set [5] and in data set [9] were 40% and 75%, respectively. Further, the mean residence time MRT (commonly the average time that molecules of a dose stay in the body) came to 9.2 h in [6] and 6.2 h in data set [8]. Moreover, the Vd in data set [7] worked out at 1.1 L/kg; in [10], 3.6 L/kg.
On to `CC#C[C@H]1CN(S(=O)(=O)c2ccc(N)nc2)CCN1c1ccc([C@@](C)(O)C(F)(F)F)cc1`, for which the “Cp(f)” value in the data set on Plasma [11] was determined as 0.24 µM; in the data set with Plasma [12] it was 0.786 µM; in the data set with Plasma [13], 0.058 µM. This molecule also registered a fCmax in the data set with Mus musculus [4] of 0.292 µM. The bioavailability – broadly, the share of a dose that reaches the circulation, judged against a reference dose that is usually intravenous – in data set [5] turned out to be 39%; in data set [9], 82%. Besides, the mean residence time MRT in data set [6] was 5.3 h; in data set [8] it was 4.6 h. In addition, the Vd in data set [7] amounted to 1 L/kg; in data set [10], 1.6 L/kg.
Turning to `C[C@@](O)(c1ccc(N2CCN(S(=O)(=O)c3cccs3)C[C@@H]2CN2[C@H]3COC[C@@H]2[C@H](O)C3)cc1)C(F)(F)F`, the IC50 (as a rule, the concentration that gives 50% inhibition) in data set [14] was determined as 14 nM. For the same molecule, the Drug metabolism entry in the data set with Liver microsome [15], with Liver microsome [16], in the data set with Liver microsome [17] and with Liver microsome [18] was “Active” each time. Moreover, the figures for the microsomal CLint at 1 µM in [19] and in [20] were 118 µL/min/mg and 128 µL/min/mg, respectively. In addition, in data set [21], a half-maximal response (EC50) required 1190 nM.
For `C[C@H]1COCCN1C[C@H]1CN(S(=O)(=O)c2cccs2)CCN1c1ccc([C@@](C)(O)C(F)(F)F)cc1`, the Drug metabolism result in the data set with Liver microsome [22] and in the data set on Liver microsome [23] was “Active” each time. The same molecule gave a fCmax in the data set with Mus musculus [24] of 0.032 µM. Besides, the Ratio in [25] amounted to 50. Moreover, in data set [26], the fraction unbound (in general, the share of the substance not bound to proteins or other matrix) turned out to be 0.037. The same molecule showed a mean residence time MRT in data set [8] of 4.4 h. In data set [9], this molecule showed a bioavailability of 7%. For the same molecule, the clearance (as a rule, the volume of plasma or blood freed of the substance per unit of time) in data set [27] is 68.3 mL/min/kg. Further, the Vd in [10] came out at 8.3 L/kg. For the same molecule, the microsomal CLint at 1 µM in data set [20] is 353 µL/min/mg. In data set [21], the concentration for a half-maximal effect (EC50) – broadly, the midpoint of the concentration-response curve – was determined as 1790 nM.
